# Assay results published in ChEMBL document CHEMBL1125642, “Fluorocarbocyclic nucleosides: synthesis and antiviral activity of 2'- and 6'-fluorocarbocyclic 2'-deoxy guanosines” (1991).
# Legend:
# [1] = tested on: Human alphaherpesvirus 2; test: In vivo efficacy of compound against HSV-2 strain A133 in the mouse system model was measured at 6.25 dose(mg/kg), activity expressed as Survivors counted on day 21; 5/5; assay type: functional
# Procedure, shortened: (§1)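 Female albino mice (15-18 g) were challenged ip with 0.2 mL virus suspension at (5-15) × LD50. Starting 1 h later, they were dosed sc (0.2 mL, saline) twice daily for 4 days. Doses were the maximum tolerated dose and serial dilutions of it. Groups had 5-10 mice. Survivors were counted on day 21, and ED50 (mg/kg per dose) came from logit transformation (Litchfield–Wilcoxon).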
# [2] = tested on: Human alphaherpesvirus 2; test: In vivo efficacy of compound against HSV-2 strain A133 in the mouse system model was measured at 0.8 dose(mg/kg), activity expressed as Survivors counted on day 21; 2/5; assay type: functional; procedure, shortened: as §1
# [3] = tested on: Human alphaherpesvirus 2; test: Compound was measured for the inhibition of HSV-2 strain A133 in the mouse system model at 3.1 dose(mg/kg); assay type: functional; procedure, shortened: as §1
# [4] = tested on: Human alphaherpesvirus 2; test: Concentration required to inhibit HSV-2 strain 186 cytopathic effect by 50% was measured by plaque reduction assay; assay type: functional; conditions: for IC50: Human alphaherpesvirus 2, read-out: ID50 (the source's name)
# Procedure, shortened: (§2)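 Plaque reduction in confluent Vero monolayers infected with 30-40 PFU of HSV-1 KOS or HSV-2 186, with 1 h adsorption at 37 °C. Cells were then overlaid with maintenance medium containing 0.75% carboxymethylcellulose and a range of compound concentrations. After 2 days at 37 °C, cells were fixed and stained and plaques counted. ID50 is the concentration giving 50% plaque reduction.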
# [5] = tested on: Human alphaherpesvirus 2; test: In vivo efficacy of compound against HSV-1 strain A133 in the mouse system model was measured at 1.6 dose(mg/kg), activity expressed as Survivors counted on day 21; 4/5; assay type: functional; procedure, shortened: as §1
# [6] = tested on: Human alphaherpesvirus 2; test: In vivo efficacy of compound against HSV-2 strain A133 in the mouse system model was measured at 0.4 dose(mg/kg), activity expressed as Survivors counted on day 21; 0/5; assay type: functional; procedure, shortened: as §1
# [7] = tested on: Human alphaherpesvirus 2; test: In vivo efficacy of compound against HSV-2 strain A133 in the mouse system model was measured at 3.1 dose(mg/kg), activity expressed as Survivors counted on day 21; 4/5; assay type: functional; procedure, shortened: as §1
# [8] = tested on: Human alphaherpesvirus 1; test: In vivo efficacy of compound against HSV-1 strain A133 in the mouse system model was measured at 1.6 dose(mg/kg), activity expressed as Survivors counted on day 21; 2/5; assay type: functional; procedure, shortened: as §1
# [9] = tested on: Human alphaherpesvirus 1; test: In vivo efficacy of compound against HSV-1 strain A133 in the mouse system model was measured at 3.1 dose(mg/kg), activity expressed as Survivors counted on day 21; 4/5; assay type: functional; procedure, shortened: as §1
# [10] = tested on: Human alphaherpesvirus 1; test: Concentration required to inhibit HSV-1 strain KOS cytopathic effect by 50% was measured by plaque reduction assay; assay type: functional; conditions: for IC50: Human alphaherpesvirus 1, read-out: ID50 (the source's name); procedure, shortened: as §2
# [11] = tested on: Human alphaherpesvirus 1; test: In vivo efficacy of compound against HSV-1 strain A133 in the mouse system model was measured at 0.1 dose(mg/kg), activity expressed as Survivors counted on day 21; 0/5; assay type: functional; procedure, shortened: as §1
# [12] = tested on: Human alphaherpesvirus 1; test: In vivo efficacy of compound against HSV-1 strain A133 in the mouse system model was measured at 0.4 dose(mg/kg), activity expressed as Survivors counted on day 21; 2/5; assay type: functional; procedure, shortened: as §1
# [13] = tested on: Human alphaherpesvirus 1; test: Compound was measured for the inhibition of HSV-1 strain A133 in the mouse system model at 1.6 dose(mg/kg); assay type: functional; procedure, shortened: as §1
# [14] = tested on: Vero; test: Cytotoxicity was evaluated by measuring the dose affecting 50% of mock-infected Vero monolayers; assay type: functional; conditions: Chlorocebus sabaeus, read-out: ID50 (the source's name)
# Procedure, shortened: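 Mock-infected confluent Vero monolayers were incubated with compound for 48 h at 37 °C and examined microscopically. Gross changes in staining, cell number or morphology were scored. The value is the dose affecting 50% of the monolayer.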
# [15] = tested on: Human alphaherpesvirus 2; test: In vivo efficacy of compound against HSV-2 strain A133 in the mouse system model was measured at 50 dose(mg/kg), activity expressed as Survivors counted on day 21; 1/5; assay type: functional; procedure, shortened: as §1
# [16] = tested on: Human alphaherpesvirus 2; test: In vivo efficacy of compound against HSV-2 strain A133 in the mouse system model was measured at 6.25 dose(mg/kg), activity expressed as Survivors counted on day 21; assay type: functional; procedure, shortened: as §1
# [17] = tested on: Human alphaherpesvirus 2; test: Compound was measured for the inhibition of HSV-2 strain A133 in the mouse system model at 25 dose(mg/kg); assay type: functional; procedure, shortened: as §1
# [18] = tested on: Human alphaherpesvirus 1; test: In vivo efficacy of compound against HSV-1 strain A133 in the mouse system model was measured at 25 dose(mg/kg), activity expressed as Survivors counted on day 21; 2/5; assay type: functional; procedure, shortened: as §1
# [19] = tested on: Human alphaherpesvirus 1; test: In vivo efficacy of compound against HSV-1 strain A133 in the mouse system model was measured at 6.25 dose(mg/kg), activity expressed as Survivors counted on day 21; 0/10; assay type: functional; procedure, shortened: as §1
# [20] = tested on: Human alphaherpesvirus 1; test: In vivo efficacy of compound against HSV-1 strain A133 in the mouse system model was measured at 100 dose(mg/kg), activity expressed as Survivors counted on day 21; 3/5; assay type: functional; procedure, shortened: as §1
# [21] = tested on: Human alphaherpesvirus 1; test: In vivo efficacy of compound against HSV-1 strain A133 in the mouse system model was measured at 100 dose(mg/kg), activity expressed as Survivors counted on day 21; 8/10; assay type: functional; procedure, shortened: as §1
# [22] = tested on: Human alphaherpesvirus 1; test: In vivo efficacy of compound against HSV-1 strain A133 in the mouse system model was measured at 25 dose(mg/kg), activity expressed as Survivors counted on day 21; 1/10; assay type: functional; procedure, shortened: as §1
# [23] = tested on: Human alphaherpesvirus 1; test: Compound was measured for the inhibition of HSV-1 strain A133 in the mouse system model at 25 dose(mg/kg); assay type: functional; procedure, shortened: as §1
# [24] = tested on: Human alphaherpesvirus 1; test: In vivo efficacy of compound against HSV-1 strain A133 in the mouse system model was measured at 6.25 dose(mg/kg), activity expressed as Survivors counted on day 21; 0/5; assay type: functional; procedure, shortened: as §1
# [25] = tested on: Human alphaherpesvirus 2; test: In vivo efficacy of compound against HSV-2 strain CT in the mouse system model was measured at 100dose(mg/kg), activity expressed as Survivors counted on day 21; 2/5
# [26] = tested on: Human alphaherpesvirus 2; test: In vivo efficacy of compound against HSV-2 strain CT in the mouse system model was measured at 25 dose(mg/kg), activity expressed as Survivors counted on day 21; 3/5
# [27] = tested on: Human alphaherpesvirus 2; test: In vivo efficacy of compound against HSV-2 strain CT in the mouse system model was measured at 25 dose(mg/kg), activity expressed as Survivors counted on day 21; 2/10
# [28] = tested on: Human alphaherpesvirus 2; test: In vivo efficacy of compound against HSV-2 strain CT in the mouse system model was measured at 100 dose(mg/kg), activity expressed as Survivors counted on day 21; 7/10
# [29] = tested on: Human alphaherpesvirus 2; test: In vivo efficacy of compound against HSV-2 strain A133 in the mouse system model was measured at 6.25 dose(mg/kg), activity expressed as Survivors counted on day 21; […]; assay type: functional; procedure, shortened: as §1
# [30] = tested on: Human alphaherpesvirus 2; test: In vivo efficacy of compound against HSV-2 strain A133 in the mouse system model was measured at 0.025 dose(mg/kg), activity expressed as Survivors counted on day 21; 0/10; assay type: functional; procedure, shortened: as §1
# [31] = tested on: Human alphaherpesvirus 1; test: In vivo efficacy of compound against HSV-1 strain A133 in the mouse system model was measured at 3.1 dose(mg/kg), activity expressed as Survivors counted on day 21; 10/10; assay type: functional; procedure, shortened: as §1
# [32] = tested on: Human alphaherpesvirus 1; test: In vivo efficacy of compound against HSV-1 strain A133 in the mouse system model was measured at 0.012 dose(mg/kg), activity expressed as Survivors counted on day 21; 1/10; assay type: functional; procedure, shortened: as §1
# [33] = tested on: Human alphaherpesvirus 1; test: In vivo efficacy of compound against HSV-1 strain A133 in the mouse system model was measured at 0.05 dose(mg/kg), activity expressed as Survivors counted on day 21; 1/10; assay type: functional; procedure, shortened: as §1
# [34] = tested on: Human alphaherpesvirus 1; test: In vivo efficacy of compound against HSV-1 strain A133 in the mouse system model was measured at 0.2 dose(mg/kg), activity expressed as Survivors counted on day 21; 4/10; assay type: functional; procedure, shortened: as §1
# [35] = tested on: Human alphaherpesvirus 1; test: In vivo efficacy of compound against HSV-1 strain A133 in the mouse system model was measured at 0.8 dose(mg/kg), activity expressed as Survivors counted on day 21; 10/10; assay type: functional; procedure, shortened: as §1
# [36] = tested on: Human alphaherpesvirus 1; test: Compound was measured for the inhibition of HSV-1 strain A133 in the mouse system model at 0.2 dose(mg/kg); assay type: functional; procedure, shortened: as §1
# [37] = tested on: Human alphaherpesvirus 2; test: Compound was measured for the inhibition of HSV-2 strain A133 in the mouse system model at 0.7 dose(mg/kg); assay type: functional; procedure, shortened: as §1
# [38] = tested on: Human alphaherpesvirus 2; test: In vivo efficacy of compound against HSV-2 strain CT in the mouse system model was measured at 0.1 dose(mg/kg), activity expressed as Survivors counted on day 21; 2/10
# [39] = tested on: Human alphaherpesvirus 2; test: In vivo efficacy of compound against HSV-2 strain CT in the mouse system model was measured at 0.7 dose(mg/kg), activity expressed as Survivors counted on day 21; 2/10
# [40] = tested on: Human alphaherpesvirus 2; test: In vivo efficacy of compound against HSV-2 strain CT in the mouse system model was measured at 1.6 dose(mg/kg), activity expressed as Survivors counted on day 21; 7/10
smiles,measurement,setting,value
"Nc1nc(O)c2ncn(C3CC(O)C(CO)C3F)c2n1 (single isomer, unassigned; (+))",Survivors,[1],5
same,Survivors,[2],2
same,ED50,[3],1.1 mg/kg
same,ID50,[4],0.77 µg/mL
same,Survivors,[5],4
same,Survivors,[6],0
same,Survivors,[7],4
same,Survivors,[8],2
same,Survivors,[9],4
same,ID50,[10],0.16 µg/mL
same,Survivors,[11],0
same,Survivors,[12],2
same,ED50,[13],0.97 mg/kg
same,IC50,[14],> 300 µg/mL
Nc1nc(O)c2ncn([C@@H]3C[C@H](CO)[C@@H](O)C3)c2n1,IC50,[4],0.44 µg/mL
same,IC50,[10],0.06 µg/mL
same,IC50,[14],300 µg/mL
Nc1nc2c(ncn2COCCO)c(=O)[nH]1 [ACYCLOVIR],Survivors,[15],1
same,Survivors,[16],0
same,ED50,[17],58 mg/kg
same,IC50,[4],0.6 µg/mL
same,Survivors,[18],2
same,Survivors,[19],0
same,IC50,[10],0.2 µg/mL
same,Survivors,[20],3
same,Survivors,[21],8
same,Survivors,[22],1
same,ED50,[23],~50 mg/kg
same,ED50,"[23]; Human alphaherpesvirus 1, read-out: ED50",58 mg/kg
same,Survivors,[24],0
same,IC50,[14],> 300 µg/mL
same,Survivors,[25],2
same,Survivors,[26],3
same,Survivors,[27],2
same,Survivors,[28],7
Nc1nc2c(ncn2[C@@H]2C[C@H](CO)[C@@H](O)[C@H]2F)c(=O)[nH]1,IC50,[4],70 µg/mL
same,IC50,[10],2.35 µg/mL
same,IC50,[14],> 300 µg/mL
Nc1nc2c(ncn2[C@@H]2C[C@H](CO)[C@@H](O)[C@@H]2F)c(=O)[nH]1,Survivors,[29],9
same,IC50,[4],0.05 µg/mL
same,Survivors,[30],0
same,Survivors,[31],10
same,IC50,[10],0.006 µg/mL
same,Survivors,[32],1
same,Survivors,[33],1
same,Survivors,[34],4
same,Survivors,[35],10
same,ED50,[36],0.2 mg/kg
same,IC50,[14],> 300 µg/mL
same,ED50,[37],0.8 mg/kg
same,Survivors,[38],2
same,Survivors,[39],2
same,Survivors,[40],7
Nc1nc(O)c2ncn([C@@H]3O[C@H](CO)[C@@H](O)[C@@H]3F)c2n1 [F-ARAG],IC50,[4],19 µg/mL
same,IC50,[10],5 µg/mL
same,IC50,[14],> 100 µg/mL
"Nc1nc(O)c2ncn(C3CC(O)C(CO)C3F)c2n1 (single isomer, unassigned; (-))",ID50,[4],155 µg/mL
same,ID50,[10],15 µg/mL
